According to ChEMBL document CHEMBL4732138, “Evaluation of the Structure-Activity Relationship of Microtubule-Targeting 1,2,4-Triazolo[1,5-a]pyrimidines Identifies New Candidates for Neurodegenerative Tauopathies” (J Med Chem, 2021):

Columns and labels:
Tubulin (Homo sapiens) [1] = biological target: T1, Tubulin (Homo sapiens) (UniProt P68371+Q9H4B7+P0DPH7+P68366+Q13509+Q71U36+P04350+Q3ZCM7+P07437+P68363+Q9BQE3+Q6PEY2+Q13885+Q9BVA1+Q9BUF5); assay: Stabilization of microtubules in human QBI293 cells assessed as fold change in alpha tubulin levels at 1 uM after 4 hrs by ELISA relative to DMSO; format: cell-based
Summary of the method: (§1)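 QBI293 cells were grown in DMEM with 10% FBS, 2 mM L-glutamine and penicillin/streptomycin, then plated at 6 × 10^5 cells/well and left overnight. Medium was replaced with fresh medium holding vehicle (DMSO) or compound, and cells were incubated 4 h. Whole-cell extract supernatants were protein-normalized by BCA assay. AcTub and α-tubulin were quantified by ELISA against standard curves. Values are fold-change over DMSO, analysed by one-way ANOVA.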

Tubulin (Homo sapiens) [2] = biological target: T1, Tubulin (Homo sapiens); assay: Stabilization of microtubules in human QBI293 cells assessed as fold change in acetylated tubulin levels at 1 uM after 4 hrs by ELISA relative to DMSO; format: cell-based; summary of the method: as §1
Tubulin (Homo sapiens) [3] = biological target: T1, Tubulin (Homo sapiens); assay: Stabilization of microtubules in human QBI293 cells assessed as fold change in acetylated tubulin levels at 10 uM after 4 hrs by ELISA relative to cevipabulin; format: cell-based
Tubulin (Homo sapiens) [4] = biological target: T1, Tubulin (Homo sapiens); assay: Stabilization of microtubules in human QBI293 cells assessed as fold change in alpha tubulin levels at 10 uM after 4 hrs by ELISA relative to DMSO; format: cell-based; summary of the method: as §1
Tubulin (Homo sapiens) [5] = biological target: T1, Tubulin (Homo sapiens); assay: Stabilization of microtubules in human QBI293 cells assessed as decrease in alpha-tubulin levels at 1 to 10 uM after 4 hrs by ELISA relative to control; format: cell-based; design: scale not given: the % may be the effect or the level left; conditions: dose 1-10 µM
Summary of the method: (§2)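 QBI293 cells are grown in DMEM with 10% FBS, 2 mM L-glutamine and penicillin/streptomycin, plated at 6 × 10^5 cells/well and incubated overnight. […] Acetyl- and total α-tubulin in whole-cell extract supernatants are measured by ELISA against standard curves, with protein by BCA. Values are fold-change over DMSO; AcTub is also given relative to 100 nM cevipabulin positive control. Significance is by one-way ANOVA.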

Tubulin (Homo sapiens) [6] = biological target: T1, Tubulin (Homo sapiens); assay: Stabilization of microtubules in human QBI293 cells assessed as fold change in acetylated tubulin levels at 10 uM after 4 hrs by ELISA relative to DMSO; format: cell-based; summary of the method: as §1
Tubulin (Homo sapiens) [7] = biological target: T1, Tubulin (Homo sapiens); assay: Stabilization of microtubules in human QBI293 cells assessed as fold change in acetylated tubulin levels at 1 uM after 4 hrs by ELISA relative to cevipabulin; format: cell-based
[8] = n-octanol-water distribution coefficient, log D of the compound at pH 7.4 by shake flask method; format: physicochemical
Summary of the method: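 Distribution coefficient between n-octanol and water at pH 7.4, measured by shake-flask method.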

Tubulin (Homo sapiens) [9] = biological target: T1, Tubulin (Homo sapiens); assay: Stabilization of microtubules in human QBI293 cells assessed as increase in acetylated tubulin levels after 4 hrs by ELISA; format: cell-based; summary of the method: as §2
[10] = Ratio of drug concentration in brain to plasma in CD-1 mouse at 2.5 mg/kg, ip administered as single cassette dosing and measured after 1 hr; format: ADME, organism-based; conditions: read-out: BPR
Summary of the method: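 Groups of three female CD-1 mice, 2–3 months old, cassette-dosed i.p. with 2–3 compounds at the same time, each at 2.5 mg/kg in DMSO. Euthanised 1 h after dosing. Brain hemispheres homogenised in 10 mM ammonium acetate pH 5.7 (50% w/v). Plasma from blood collected in EDTA and centrifuged 4,500 × g, 10 min, 4 °C. Compound levels measured in both; brain/plasma ratio reported.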

Tubulin (Homo sapiens) [11] = biological target: T1, Tubulin (Homo sapiens); assay: Stabilization of microtubules in human QBI293 cells assessed as decrease in alpha-tubulin levels at 10 uM after 4 hrs by ELISA relative to control; format: cell-based; design: scale not given: the % may be the effect or the level left
Summary of the method: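 QBI293 cells grown in DMEM with 10% FBS, 2 mM L-glutamine and penicillin/streptomycin, plated at 6 × 10^5 cells/well and left overnight. […] Whole-cell extract supernatants protein-normalised by BCA. Total α-tubulin measured by ELISA against standard curves, reported as fold-change over DMSO-treated cells; one-way ANOVA.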

[12] = n-octanol/water, read-out: logD

Structure (SMILES)	fold change (FC) (Tubulin (Homo sapiens) [1])	fold change (FC) (Tubulin (Homo sapiens) [2])	fold change (FC) (Tubulin (Homo sapiens) [3])	fold change (FC) (Tubulin (Homo sapiens) [4])	Activity (Tubulin (Homo sapiens) [5]) [%]	fold change (FC) (Tubulin (Homo sapiens) [6])	fold change (FC) (Tubulin (Homo sapiens) [7])	logD [8, 12]	Activity (Tubulin (Homo sapiens) [9])	Kp at 1 h [10]	logD ([8]; octanol/water)	Activity (Tubulin (Homo sapiens) [11]) [%]
CSc1cc(F)c(-c2c(Cl)nc3ncnn3c2N[C@@H](C)C(F)(F)F)c(F)c1	0.88	1.75	0.35	0.56	> 15	2.23	0.27	–	–	–	–	–
CC(C)[C@@H](C)Nc1c(-c2c(F)cccc2F)c(Cl)nc2ncnn12	1	4.36	1.07	0.96	–	4.88	0.96	3.16	–	–	–	–
C[C@H](Nc1c(-c2c(F)cc(Cl)cc2F)c(Cl)nc2ncnn12)C(F)(F)F	0.93	1.88	0.7	0.81	> 15	4.28	0.31	–	–	–	–	–
CO[C@H]1C[C@H]2CC[C@@H](C1)N2c1c(-c2c(F)cc(C#N)cc2F)c(Cl)nc2ncnn12	0.99	2.61	1.06	1	–	4.32	0.64	2.74	–	–	–	–
Fc1cc(F)c(-c2c(Cl)nc3ncnn3c2N2CCCCC2)c(F)c1	1.23	2.21	0.33	1.2	–	5.84	0.13	–	Dose-dependent effect	–	–	–
CC(C)[C@@H](C)Nc1c(-c2c(F)cc(C#N)cc2F)c(Cl)nc2ncnn12	0.93	3.8	0.69	0.94	–	4.28	0.62	2.47	–	0.7	–	–
Cc1cc(F)c(-c2c(Cl)nc3ncnn3c2N[C@@H](C)C(F)(F)F)c(F)c1	0.99	1.62	0.48	0.78	> 15	2.73	0.28	–	–	–	–	–
C[C@H](Nc1c(-c2ccc(F)c(F)c2)c(Cl)nc2ncnn12)C(F)(F)F	1.01	1.85	0.12	1.13	–	4.76	0.05	–	Dose-dependent effect	–	–	–
CO[C@H]1C[C@H]2CC[C@@H](C1)N2c1c(-c2c(F)cc(F)cc2F)c(Cl)nc2ncnn12	1.12	3.65	1.11	1.38	–	7.43	0.54	3.38	Dose-dependent effect	–	–	–
CC(C)[C@@H](C)Nc1c(-c2ccc(C#N)cc2F)c(Cl)nc2ncnn12 (stereo in doubt; 67)	–	–	–	–	–	–	–	2.9	–	–	–	–
C[C@H](Nc1c(-c2c(F)cc(OCCCO)cc2F)c(Cl)nc2ncnn12)C(F)(F)F	–	–	–	–	> 15	–	–	–	–	–	–	–
CC(C)CNc1c(-c2c(F)cc(F)cc2F)c(Cl)nc2ncnn12	1.3	1.63	0.53	0.99	–	2.28	0.38	–	Dose-dependent effect	–	–	–
Fc1cc(F)c(-c2c(Cl)nc3ncnn3c2N2CCC2)c(F)c1	0.96	0.98	0.32	1.17	–	1.22	0.26	–	Dose-dependent effect	–	–	–
CC(C)[C@@H](C)Nc1c(-c2ccc(C#N)cc2F)c(Cl)nc2ncnn12 (stereo in doubt; 68)	–	–	–	–	–	–	–	–	–	–	2.67	–
CC(Cc1c(-c2c(F)cc(F)cc2F)c(Cl)nc2ncnn12)C(F)(F)F (configuration not stated)	1.03	2.3	0.53	0.78	–	2.29	0.53	–	–	–	–	22
CC(C)Nc1c(-c2c(F)cc(F)cc2F)c(Cl)nc2ncnn12	0.92	1.15	0.27	0.98	–	2.01	0.15	–	Dose-dependent effect	–	–	–
C[C@@H](Nc1c(-c2ccc(C#N)cc2F)c(Cl)nc2ncnn12)C(C)(C)C	0.86	4.41	1.24	0.93	–	7.67	0.71	2.86	–	–	–	–
CC(C)[C@@H](C)Nc1c(-c2ccccc2F)c(Cl)nc2ncnn12	1	0.95	0.43	1.04	–	2.1	0.2	2.95	–	–	–	–
CC(CF)Nc1c(-c2c(F)cc(F)cc2F)c(Cl)nc2ncnn12 (configuration not stated)	0.92	1.32	0.35	1.09	–	1.5	0.3	–	Dose-dependent effect	–	–	–
C[C@@H](Nc1c(-c2c(F)cc(F)cc2F)c(Cl)nc2ncnn12)C(F)(F)F	1.23	1.39	0.43	1.47	–	2.47	0.24	–	Dose-dependent effect	–	–	–
C[C@H](Nc1c(-c2cc(F)cc(F)c2)c(Cl)nc2ncnn12)C(F)(F)F	1.12	1.52	0.3	1.12	–	3.97	0.12	–	Dose-dependent effect	–	–	–
CC(C)[C@H](Nc1c(-c2c(F)cc(F)cc2F)c(Cl)nc2ncnn12)C(F)(F)F	–	–	–	–	–	–	–	–	–	–	–	39
N#Cc1ccc(-c2c(Cl)nc3ncnn3c2N2CCCCCC2)c(F)c1	1.04	7.17	0.97	0.99	–	12.6	0.55	3.15	–	–	–	–
C[C@H](Nc1c(-c2c(F)cc(O)cc2F)c(Cl)nc2ncnn12)C(F)(F)F	0.84	1.22	0.77	0.57	> 15	4.11	0.23	–	–	–	–	–
Fc1cc(F)c(-c2c(Cl)nc3ncnn3c2NC2CCCC2)c(F)c1	1.03	2.03	0.45	0.98	–	4.83	0.27	–	Dose-dependent effect	–	–	–
N#Cc1cc(F)c(-c2c(Cl)nc3ncnn3c2N2CCCCCC2)c(F)c1	0.98	6.4	1.82	0.99	–	11.2	1.04	2.12	–	0.7	–	–
C[C@H](Nc1c(-c2ccccc2)c(Cl)nc2ncnn12)C(F)(F)F	1.09	1.11	0.3	1.03	–	2.07	0.12	–	Dose-dependent effect	–	–	–
COc1cc(F)c(-c2c(Cl)nc3ncnn3c2N[C@@H](C)C(F)(F)F)c(F)c1	0.72	3.16	0.42	0.51	> 15	2.07	0.64	–	–	–	–	–
CC(Nc1c(-c2c(F)cc(F)cc2F)c(Cl)nc2ncnn12)C(F)F (configuration not stated)	1.19	1.28	0.35	1.17	–	1.82	0.3	–	Dose-dependent effect	–	–	–
